Tests used:
Cyclooxygenase [1] = biological target: T1, Cyclooxygenase (Rattus norvegicus, UniProt P35355+Q63921); assay: In vitro inhibition of PGE-2 production was measured in rat blood; format: functional
T1 sequence (P35355 whole entry): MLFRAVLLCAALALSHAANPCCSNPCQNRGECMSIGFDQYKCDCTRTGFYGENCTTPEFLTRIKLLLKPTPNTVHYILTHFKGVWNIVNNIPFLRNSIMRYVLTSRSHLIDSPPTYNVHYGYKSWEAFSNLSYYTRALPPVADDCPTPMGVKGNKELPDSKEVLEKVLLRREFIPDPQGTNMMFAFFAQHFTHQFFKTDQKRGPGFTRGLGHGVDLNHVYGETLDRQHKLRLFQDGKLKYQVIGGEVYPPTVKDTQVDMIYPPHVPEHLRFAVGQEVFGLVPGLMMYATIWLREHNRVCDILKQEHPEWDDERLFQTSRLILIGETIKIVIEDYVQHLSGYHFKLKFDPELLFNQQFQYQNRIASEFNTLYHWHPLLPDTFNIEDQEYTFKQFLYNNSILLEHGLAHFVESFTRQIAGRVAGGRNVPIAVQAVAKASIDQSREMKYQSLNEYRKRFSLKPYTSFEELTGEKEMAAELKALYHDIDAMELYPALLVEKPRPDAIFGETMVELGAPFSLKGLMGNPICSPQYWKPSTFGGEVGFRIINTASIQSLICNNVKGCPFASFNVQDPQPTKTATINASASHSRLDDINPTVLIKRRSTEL
T1 sequence (Q63921 whole entry): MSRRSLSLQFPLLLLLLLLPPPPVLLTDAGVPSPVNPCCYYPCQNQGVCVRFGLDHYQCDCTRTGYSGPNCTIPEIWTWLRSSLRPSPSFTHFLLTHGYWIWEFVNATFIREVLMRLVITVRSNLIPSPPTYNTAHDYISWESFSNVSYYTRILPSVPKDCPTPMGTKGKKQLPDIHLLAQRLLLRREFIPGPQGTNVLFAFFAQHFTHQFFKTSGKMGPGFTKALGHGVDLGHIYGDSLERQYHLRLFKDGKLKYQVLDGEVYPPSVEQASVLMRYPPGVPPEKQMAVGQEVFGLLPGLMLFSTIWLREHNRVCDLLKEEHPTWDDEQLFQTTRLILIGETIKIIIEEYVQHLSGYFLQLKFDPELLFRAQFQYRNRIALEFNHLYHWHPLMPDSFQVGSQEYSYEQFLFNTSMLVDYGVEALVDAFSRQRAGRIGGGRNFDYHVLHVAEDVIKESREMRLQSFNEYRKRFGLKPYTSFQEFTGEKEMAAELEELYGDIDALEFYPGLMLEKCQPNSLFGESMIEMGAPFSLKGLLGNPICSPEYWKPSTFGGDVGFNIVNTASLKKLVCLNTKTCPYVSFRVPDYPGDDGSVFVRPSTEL

[2] = biological target: T2, Polyunsaturated fatty acid 5-lipoxygenase (Rattus norvegicus, UniProt P12527); assay: In vitro inhibition of LTB4 production was measured in rat blood; format: functional
T2 sequence (P12527 whole entry): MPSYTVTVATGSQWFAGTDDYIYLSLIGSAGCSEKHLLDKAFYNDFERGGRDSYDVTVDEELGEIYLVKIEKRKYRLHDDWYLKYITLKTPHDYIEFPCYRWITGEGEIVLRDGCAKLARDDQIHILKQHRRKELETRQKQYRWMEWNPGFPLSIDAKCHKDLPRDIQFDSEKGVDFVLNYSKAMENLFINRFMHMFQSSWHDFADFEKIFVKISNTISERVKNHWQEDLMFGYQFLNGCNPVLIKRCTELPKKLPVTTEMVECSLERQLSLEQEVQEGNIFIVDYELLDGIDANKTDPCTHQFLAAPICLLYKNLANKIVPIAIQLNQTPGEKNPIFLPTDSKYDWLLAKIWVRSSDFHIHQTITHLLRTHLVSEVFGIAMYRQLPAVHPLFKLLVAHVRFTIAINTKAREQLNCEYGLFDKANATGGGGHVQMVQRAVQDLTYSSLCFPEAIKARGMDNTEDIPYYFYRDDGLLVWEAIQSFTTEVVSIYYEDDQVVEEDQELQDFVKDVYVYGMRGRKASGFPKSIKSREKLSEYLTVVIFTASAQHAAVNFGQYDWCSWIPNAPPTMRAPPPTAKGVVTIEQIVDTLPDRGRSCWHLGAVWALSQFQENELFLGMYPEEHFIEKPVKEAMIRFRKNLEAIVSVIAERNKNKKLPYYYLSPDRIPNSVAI
How it was run: (§1)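 Pooled heparinized blood from male Alderley Park Wistar rats (vena cava) held on ice; preincubated with compound in DMSO (1% final) 15 min at 37 °C, then A23187 (20 µg/mL) added for a further 15 min; stopped with cocktail of indomethacin, EGTA and azide; plasma LTB4 and PGE2 by radioimmunoassay. IC50 by nonlinear regression from two experiments.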

[3] = biological target: Polyunsaturated fatty acid 5-lipoxygenase (Canis lupus familiaris); assay: Ex vivo inhibition of LTB4 production was measured in dog blood
Canis familiaris = species: Canis familiaris; assay: In vitro test for the induction of the production of methemoglobin (MHb) in dog blood; format: functional, Canis lupus familiaris
How it was run: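 Pooled heparinized dog blood (leg vein) incubated with compound for 2 h at 37 °C; methemoglobin quantified by cooximeter.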

Cyclooxygenase [4] = biological target: T1, Cyclooxygenase; assay: In vitro inhibition of PGE-2 (PG) production in rat blood; 3-30; format: functional; how it was run: as §1

O=c1c2ccccc2[nH]n1-c1ccccc1
IC50 (Cyclooxygenase [1]): 2.7 µM

O=c1c2ccccc2[nH]n1Cc1ccccc1
IC50 (Cyclooxygenase [1]): 18 µM

c1ccc(COc2[nH]nc3ccccc23)cc1
IC50 [2]: > 30 µM

O=c1[nH]n(-c2ccccc2)c2ccccc12
IC50 [2]: 30 µM

Cn1c2ccccc2c(=O)n1Cc1ccccc1
IC50 [2]: > 30 µM
ED50 [3]: > 100 mg/kg

Oc1n[nH]c2ccccc12
ED25 (Canis familiaris): 40 µM
IC50 (Cyclooxygenase [1]): 30 µM

Cc1ccc(Cn2[nH]c3ccccc3c2=O)cn1
IC50 [2]: 2.5 µM
IC50 (Cyclooxygenase [1]): 21 µM
ED50 [3]: 10 mg/kg

O=c1c2ccccc2[nH]n1Cc1c[nH]c2ccccc12
IC50 (Cyclooxygenase [1]): 94 µM

C[C@H](c1cccc2ccccc12)n1[nH]c2ccccc2c1=O
IC50 [2]: 1.4 µM
IC50 (Cyclooxygenase [1]): 400 µM
ED50 [3]: > 100 mg/kg

Cc1ccncc1Cn1[nH]c2ccccc2c1=O
IC50 [2]: 3 µM
IC50 (Cyclooxygenase [1]): > 30 µM
ED50 [3]: 5 mg/kg

O=c1c2ccccc2[nH]n1Cc1ccc2ccccc2c1
IC50 (Cyclooxygenase [1]): 18 µM

O=c1c2ccccc2[nH]n1CCCc1ccccc1
IC50 [2]: 0.54 µM
IC50 (Cyclooxygenase [1]): 3.8 µM
ED50 [3]: > 100 mg/kg

O=c1c2ccccc2[nH]n1Cc1cccnc1
ED25 (Canis familiaris): 7.5 µM
IC50 (Cyclooxygenase [1]): > 300 µM

O=c1c2ccccc2[nH]n1Cc1ccccn1
IC50 (Cyclooxygenase [1]): 67 µM

C[C@@H](c1cccc2ccccc12)n1[nH]c2ccccc2c1=O
IC50 [2]: 11 µM
IC50 (Cyclooxygenase [1]): 48 µM

O=c1c2ccccc2[nH]n1Cc1cccnc1Cl
IC50 [2]: 1.4 µM
IC50 (Cyclooxygenase [1]): 12 µM
ED50 [3]: 5 mg/kg

Cn1[nH]c2ccccc2c1=O
ED25 (Canis familiaris): 10 µM
IC50 (Cyclooxygenase [1]): 17 µM

O=c1c2ccccc2[nH]n1Cc1cncc(Br)c1
IC50 [2]: 1 µM
IC50 (Cyclooxygenase [1]): 39 µM
ED50 [3]: 10 mg/kg

CCCCCNC(=O)c1cccc2[nH]n(Cc3cccnc3)c(=O)c12
ED25 (Canis familiaris): >250 µM

O=c1c2ccccc2[nH]n1CCc1ccccc1
IC50 (Cyclooxygenase [1]): 15 µM

O=c1c2ccccc2[nH]n1Cc1ccc(Cl)nc1
IC50 (Cyclooxygenase [4]): 3 µM
IC50 [2]: < 1 µM
ED50 [3]: 15 mg/kg

O=c1c2ccccc2[nH]n1CCCCc1ccccc1
IC50 [2]: 0.78 µM
IC50 (Cyclooxygenase [1]): 26 µM
ED50 [3]: > 100 mg/kg

O=c1c2ccccc2[nH]n1Cc1cncs1
IC50 (Cyclooxygenase [1]): > 100 µM

O=c1c2ccccc2[nH]n1Cc1ccco1
IC50 (Cyclooxygenase [1]): 13 µM

O=c1c2ccccc2[nH]n1Cc1cccs1
IC50 (Cyclooxygenase [1]): 26 µM

O=c1c2ccccc2[nH]n1Cc1ccncc1
IC50 (Cyclooxygenase [1]): 280 µM

O=c1c2ccccc2[nH]n1Cc1cccc2ccccc12
IC50 [2]: 0.61 µM
IC50 (Cyclooxygenase [1]): 100 µM
ED50 [3]: > 100 mg/kg

Cc1ncccc1Cn1[nH]c2ccccc2c1=O
IC50 [2]: 2.6 µM
IC50 (Cyclooxygenase [1]): 58 µM
ED50 [3]: 10 mg/kg

CCCCCNC(=O)c1cccc2[nH]n(C)c(=O)c12
ED25 (Canis familiaris): >250 µM

Cc1cncc(Cn2[nH]c3ccccc3c2=O)c1
IC50 [2]: 1.8 µM
IC50 (Cyclooxygenase [1]): 81 µM
ED50 [3]: 15 mg/kg

COc1ccc(Cn2[nH]c3ccccc3c2=O)cn1
IC50 (Cyclooxygenase [4]): 3 µM

Cn1[nH]c(=O)c2ccccc21
IC50 [2]: 3 µM
IC50 (Cyclooxygenase [1]): 20 µM
ED50 [3]: > 100 mg/kg

COc1nn(Cc2ccccc2)c2ccccc12
IC50 [2]: > 30 µM

Cn1c(=O)c2ccccc2n1Cc1ccccc1
IC50 [2]: > 30 µM

CCCCCNC(=O)c1cccc2n[nH]c(O)c12
ED25 (Canis familiaris): >250 µM

O=c1[nH]n(Cc2ccccc2)c2ccccc12
IC50 [2]: 3.4 µM
IC50 (Cyclooxygenase [1]): 31 µM

O=c1cc(-c2ccccc2)oc2cc(O)c(O)c(O)c12 [BAICALEIN]
IC50 (Cyclooxygenase [1]): 50 µM

NC1=NN(c2cccc(C(F)(F)F)c2)CC1 [BW-755C]
IC50 (Cyclooxygenase [1]): 5 µM

CC(Cc1ccc(O)c(O)c1)C(C)Cc1ccc(O)c(O)c1 (stereo unspecified) [NORDIHYDROGUAIARETIC ACID]
IC50 (Cyclooxygenase [1]): 30 µM

O=C1CCN(c2ccccc2)N1 [PHENIDONE]
IC50 (Cyclooxygenase [1]): 3 µM

O=c1c(O)c(-c2ccc(O)c(O)c2)oc2cc(O)cc(O)c12 [QUERCETIN]
IC50 (Cyclooxygenase [1]): 50 µM

— ChEMBL document CHEMBL1125845, “Indazolinones, a new series of redox-active 5-lipoxygenase inhibitors with built-in selectivity and oral activity” (J Med Chem, 1991)
